In ChEMBL document CHEMBL4052683, “The discovery of benzoxazine sulfonamide inhibitors of NaV1.7: Tools that bridge efficacy and target engagement” (Bioorg Med Chem Lett, 2017):
Calls of active or inactive are those of the source. No cut-off for these calls is given here.

Experiments:
[1] = Ratio of unbound plasma concentration in C57BL/6 mouse model of formalin-induced nociception behavior at 100 mg/kg, po to IC50 for mouse Nav1.7 by whole cell voltage clamp method
Method in brief: (§1)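 Male C57BL/6 mice got 30, 60 or 100 mg/kg PO in 30% (w/v) hydroxypropyl β-cyclodextrin in water, pH 10.0 with KOH. Formalin (2%) was injected subcutaneously into the dorsal hind paw, and total phase II paw licking and lifting were scored. Morphine sulfate 3 mg/kg SC served as control. Unbound plasma concentration was divided by the mouse NaV1.7 IC50.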

Plasma [2] = test: Plasma concentration in C57BL/6 mouse model of formalin-induced nociception behavior at 100 mg/kg, po; format: ADME, organism-based; conditions: in vivo; method in brief: as §1
[3] = molecular target: Sodium channel protein type 9 subunit alpha (Mus musculus, UniProt Q62205); test: Inhibition of mouse NaV1.7 by whole cell voltage clamp method
Method in brief: (§2)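 PatchXpress electrophysiology was run with a protocol giving about 20% channel inactivation. At least four concentrations at half-log spacing were applied one at a time, with washout, current recovery and holding voltage reset between each. Data were pooled from at least 10 cells, with 2–3 points per concentration, and fitted with a 4-parameter Hill curve to give one IC50.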

[4] = Half life in mouse at 30 mg/kg, po by LC-MS/MS method; format: ADME, organism-based; conditions: in vivo
[5] = Tmax in mouse at 30 mg/kg, po by LC-MS/MS method; format: ADME, organism-based; conditions: in vivo
Mus musculus [6] = test: Anti-pruritic activity in C57BL/6 mouse model of histamine-induced pruritus assessed as reduction in histamine-induced scratching at 60 mg/kg, po dosed 120 mins before test; format: functional
Method in brief: (§3)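 Male C57BL/6 mice got 30, 60 or 100 mg/kg PO in 30% hydroxypropyl β-cyclodextrin, pH 10.0, 120 min before the test. Histamine (8.15mM) was given intradermally to the nape of the neck just before testing, and scratch bouts were counted over 0–30 min. Diphenhydramine 30 mg/kg PO in water, 90 min before, served as control. Unbound plasma concentrations were measured.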

[7] = Ratio of unbound plasma concentration in C57BL/6 mouse model of formalin-induced nociception behavior at 30 mg/kg, po to IC50 for mouse Nav1.7 by whole cell voltage clamp method; method in brief: as §1
[8] = Clearance in rat at 0.5 mg/kg, iv by LC-MS/MS method; format: ADME, organism-based; conditions: in vivo
Method in brief: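 Male rats got 0.5 mg/kg IV as a DMSO solution. Unbound clearance was taken as rat clearance divided by the unbound fraction from equilibrium dialysis.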

Rattus norvegicus [9] = test: Analgesic activity in Sprague-Dawley rat model of formalin-induced nociception behavior assessed as reduction in formalin-evoked paw flinching at 100 mg/kg, po; format: functional
Method in brief: (§4)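 Sprague Dawley rats got 10, 30 or 100 mg/kg PO in 30% (w/v) hydroxypropyl β-cyclodextrin, pH 10.0 with KOH. Total phase II formalin-induced flinches were counted. Morphine sulfate 2 mg/kg SC served as control. Unbound plasma levels were measured and compared with the rat NaV1.7 IC50.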

Plasma [10] = test: Plasma concentration in Sprague-Dawley rat model of formalin-induced nociception behavior at 30 mg/kg, po; format: ADME, organism-based; conditions: in vivo; method in brief: as §4
[11] = Unbound fraction in mouse plasma at 5 uM by ultracentrifugation and LC-MS/MS method; format: ADME, cell-free
[12] = molecular target: Sodium channel protein type 10 subunit alpha (Rattus norvegicus, UniProt Q62968); test: Inhibition of NaV1.8 in rat DRG neurons assessed as reduction in tetrodotoxin-resistant sodium channel currents at holding potential of -140 mV by manual patch clamp electrophysiology assay
Plasma [13] = test: Plasma concentration in Sprague-Dawley rat model of formalin-induced nociception behavior at 100 mg/kg, po; format: ADME, organism-based; conditions: in vivo; method in brief: as §4
Plasma [14] = test: Plasma concentration in C57BL/6 mouse model of histamine-induced pruritus at 60 mg/kg, po; format: ADME, organism-based; conditions: in vivo; method in brief: as §3
Mus musculus [15] = test: Analgesic activity in C57BL/6 mouse model of formalin-induced nociception behavior assessed as reduction in formalin-evoked paw lifting/licking at 60 mg/kg, po; format: functional; method in brief: as §1
Rattus norvegicus [16] = test: Unbound clearance in rat at 0.5 mg/kg, iv by LC-MS/MS method; format: ADME, organism-based; conditions: in vivo
Method in brief: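 Male rats given 0.5 mg/kg intravenously as a solution in DMSO. Unbound clearance was calculated as rat clearance divided by unbound fraction, with unbound fraction determined by equilibrium dialysis.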

Plasma [17] = test: Unbound plasma concentration in C57BL/6 mouse model of formalin-induced nociception behavior at 30 mg/kg, po; format: ADME, organism-based; conditions: in vivo
Method in brief: (§5)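 The formalin arm received 2% formalin subcutaneously into the dorsal hind paw, and total phase II licking and lifting was scored. The pruritus arm was dosed 120 min before histamine (8.15mM, intradermal, nape of neck), and scratch bouts were counted over 0-30 min. Unbound plasma concentration was determined at each dose.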

Plasma [18] = test: Unbound plasma concentration in C57BL/6 mouse model of histamine-induced pruritus at 60 mg/kg, po; format: ADME, organism-based; conditions: in vivo; method in brief: as §5
Plasma [19] = test: Unbound plasma concentration in C57BL/6 mouse model of formalin-induced nociception behavior at 60 mg/kg, po; format: ADME, organism-based; conditions: in vivo; method in brief: as §5
[20] = Ratio of unbound plasma concentration in C57BL/6 mouse model of formalin-induced nociception behavior at 60 mg/kg, po to IC50 for mouse Nav1.7 by whole cell voltage clamp method; method in brief: as §5
Plasma [21] = test: Unbound plasma concentration in C57BL/6 mouse model of histamine-induced pruritus at 30 mg/kg, po; format: ADME, organism-based; conditions: in vivo; method in brief: as §5
Plasma [22] = test: Unbound plasma concentration in Sprague-Dawley rat model of formalin-induced nociception behavior at 10 mg/kg, po; format: ADME, organism-based; conditions: in vivo
Method in brief: (§6)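 Total phase II formalin-induced flinches were scored. Unbound plasma concentration was determined at each dose and related to the rat NaV1.7 IC50.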

[23] = Inhibition of cynomolgus monkey NaV1.7 by whole cell voltage clamp method; conditions: Macaca fascicularis; method in brief: as §2
[24] = Ratio of unbound plasma concentration in C57BL/6 mouse model of histamine-induced pruritus at 100 mg/kg, po to IC50 for mouse Nav1.7 by whole cell voltage clamp method; method in brief: as §5
[25] = Ratio of unbound plasma concentration in Sprague-Dawley rat model of formalin-induced nociception behavior at 10 mg/kg, po to IC50 for rat Nav1.7 by whole cell voltage clamp method; method in brief: as §6
Plasma [26] = test: Plasma concentration in C57BL/6 mouse model of formalin-induced nociception behavior at 30 mg/kg, po; format: ADME, organism-based; conditions: in vivo; method in brief: as §1
Mus musculus [27] = test: Analgesic activity in C57BL/6 mouse model of formalin-induced nociception behavior assessed as reduction in formalin-evoked paw lifting/licking at 30 to 100 mg/kg, po; format: functional, organism-based; method in brief: as §1
[28] = Volume of distribution in rat at 0.5 mg/kg, iv by LC-MS/MS method; format: ADME, organism-based; conditions: in vivo
Plasma [29] = test: Plasma concentration in C57BL/6 mouse model of histamine-induced pruritus at 30 mg/kg, po; format: ADME, organism-based; conditions: in vivo; method in brief: as §3
[30] = molecular target: Histamine H1 receptor (Homo sapiens) (UniProt P35367); test: Displacement of [3H]pyrilamine from human recombinant histamine H1 receptor expressed in HEK293 cells at 10 uM by radioligand displacement assay; format: cell-based
Mus musculus [31] = test: Anti-pruritic activity in C57BL/6 mouse model of histamine-induced pruritus assessed as reduction in histamine-induced scratching at 100 mg/kg, po dosed 120 mins before test; format: functional; method in brief: as §3

Histamine H1 receptor (Homo sapiens), sequence (P35367 whole entry): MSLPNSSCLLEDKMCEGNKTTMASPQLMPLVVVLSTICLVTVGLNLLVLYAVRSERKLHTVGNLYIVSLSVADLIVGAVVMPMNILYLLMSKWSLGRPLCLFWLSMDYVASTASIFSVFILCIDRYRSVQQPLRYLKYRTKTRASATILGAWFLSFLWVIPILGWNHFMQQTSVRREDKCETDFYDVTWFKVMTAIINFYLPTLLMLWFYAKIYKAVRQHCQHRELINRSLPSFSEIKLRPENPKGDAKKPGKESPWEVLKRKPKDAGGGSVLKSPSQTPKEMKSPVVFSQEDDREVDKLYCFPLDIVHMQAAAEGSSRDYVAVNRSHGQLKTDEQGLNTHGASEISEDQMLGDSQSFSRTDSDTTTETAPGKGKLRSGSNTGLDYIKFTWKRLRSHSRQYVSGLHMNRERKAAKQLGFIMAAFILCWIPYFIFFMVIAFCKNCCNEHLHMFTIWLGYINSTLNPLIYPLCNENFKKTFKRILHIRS
Sodium channel protein type 10 subunit alpha, sequence (Q62968 whole entry): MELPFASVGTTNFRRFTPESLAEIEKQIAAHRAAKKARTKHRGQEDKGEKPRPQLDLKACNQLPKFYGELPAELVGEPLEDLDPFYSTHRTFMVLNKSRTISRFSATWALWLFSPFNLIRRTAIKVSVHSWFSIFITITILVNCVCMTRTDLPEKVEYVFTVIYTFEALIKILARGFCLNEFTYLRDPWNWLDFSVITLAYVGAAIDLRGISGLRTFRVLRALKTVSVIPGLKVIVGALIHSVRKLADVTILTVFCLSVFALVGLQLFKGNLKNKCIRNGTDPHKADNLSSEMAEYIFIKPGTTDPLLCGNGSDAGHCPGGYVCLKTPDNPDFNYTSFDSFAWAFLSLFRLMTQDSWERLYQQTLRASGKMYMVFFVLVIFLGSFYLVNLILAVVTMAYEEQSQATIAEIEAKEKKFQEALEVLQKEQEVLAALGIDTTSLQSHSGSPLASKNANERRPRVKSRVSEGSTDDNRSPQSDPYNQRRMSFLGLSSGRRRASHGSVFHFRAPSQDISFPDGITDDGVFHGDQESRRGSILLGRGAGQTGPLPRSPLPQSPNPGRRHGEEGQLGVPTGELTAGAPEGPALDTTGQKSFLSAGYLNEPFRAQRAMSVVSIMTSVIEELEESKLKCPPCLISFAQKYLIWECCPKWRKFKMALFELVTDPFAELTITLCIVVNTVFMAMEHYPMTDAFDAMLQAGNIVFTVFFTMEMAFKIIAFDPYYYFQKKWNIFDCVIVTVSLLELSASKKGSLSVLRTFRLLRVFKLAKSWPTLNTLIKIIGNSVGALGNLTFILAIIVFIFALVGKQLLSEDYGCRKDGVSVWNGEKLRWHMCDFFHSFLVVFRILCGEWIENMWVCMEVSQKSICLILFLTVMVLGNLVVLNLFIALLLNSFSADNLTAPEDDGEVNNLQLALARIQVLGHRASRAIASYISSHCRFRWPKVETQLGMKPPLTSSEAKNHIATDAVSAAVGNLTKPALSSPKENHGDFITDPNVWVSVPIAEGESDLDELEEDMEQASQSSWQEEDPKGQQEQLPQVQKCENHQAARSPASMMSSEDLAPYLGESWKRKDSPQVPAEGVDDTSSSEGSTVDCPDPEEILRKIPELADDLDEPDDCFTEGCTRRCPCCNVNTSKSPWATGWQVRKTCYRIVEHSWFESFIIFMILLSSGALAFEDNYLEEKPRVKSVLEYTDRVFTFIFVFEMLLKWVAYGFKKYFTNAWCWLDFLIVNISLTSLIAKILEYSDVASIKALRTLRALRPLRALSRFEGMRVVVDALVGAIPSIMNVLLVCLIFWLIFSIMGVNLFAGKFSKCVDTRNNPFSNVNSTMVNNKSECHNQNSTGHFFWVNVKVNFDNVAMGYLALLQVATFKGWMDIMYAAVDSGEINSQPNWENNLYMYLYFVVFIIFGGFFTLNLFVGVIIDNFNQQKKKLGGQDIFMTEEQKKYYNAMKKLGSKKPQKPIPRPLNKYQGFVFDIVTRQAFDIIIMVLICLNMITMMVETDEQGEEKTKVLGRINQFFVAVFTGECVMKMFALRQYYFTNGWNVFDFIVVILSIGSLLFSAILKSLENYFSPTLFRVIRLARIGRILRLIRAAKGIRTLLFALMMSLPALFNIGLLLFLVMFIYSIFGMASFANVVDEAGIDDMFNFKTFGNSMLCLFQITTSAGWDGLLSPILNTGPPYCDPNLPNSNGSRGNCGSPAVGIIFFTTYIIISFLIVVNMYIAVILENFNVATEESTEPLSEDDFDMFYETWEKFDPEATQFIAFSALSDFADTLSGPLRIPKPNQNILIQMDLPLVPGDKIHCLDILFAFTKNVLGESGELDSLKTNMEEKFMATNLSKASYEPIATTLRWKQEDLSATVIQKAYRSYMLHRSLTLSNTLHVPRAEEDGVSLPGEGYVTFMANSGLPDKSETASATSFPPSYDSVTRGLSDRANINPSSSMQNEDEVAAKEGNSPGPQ
Sodium channel protein type 9 subunit alpha, sequence (Q62205 whole entry): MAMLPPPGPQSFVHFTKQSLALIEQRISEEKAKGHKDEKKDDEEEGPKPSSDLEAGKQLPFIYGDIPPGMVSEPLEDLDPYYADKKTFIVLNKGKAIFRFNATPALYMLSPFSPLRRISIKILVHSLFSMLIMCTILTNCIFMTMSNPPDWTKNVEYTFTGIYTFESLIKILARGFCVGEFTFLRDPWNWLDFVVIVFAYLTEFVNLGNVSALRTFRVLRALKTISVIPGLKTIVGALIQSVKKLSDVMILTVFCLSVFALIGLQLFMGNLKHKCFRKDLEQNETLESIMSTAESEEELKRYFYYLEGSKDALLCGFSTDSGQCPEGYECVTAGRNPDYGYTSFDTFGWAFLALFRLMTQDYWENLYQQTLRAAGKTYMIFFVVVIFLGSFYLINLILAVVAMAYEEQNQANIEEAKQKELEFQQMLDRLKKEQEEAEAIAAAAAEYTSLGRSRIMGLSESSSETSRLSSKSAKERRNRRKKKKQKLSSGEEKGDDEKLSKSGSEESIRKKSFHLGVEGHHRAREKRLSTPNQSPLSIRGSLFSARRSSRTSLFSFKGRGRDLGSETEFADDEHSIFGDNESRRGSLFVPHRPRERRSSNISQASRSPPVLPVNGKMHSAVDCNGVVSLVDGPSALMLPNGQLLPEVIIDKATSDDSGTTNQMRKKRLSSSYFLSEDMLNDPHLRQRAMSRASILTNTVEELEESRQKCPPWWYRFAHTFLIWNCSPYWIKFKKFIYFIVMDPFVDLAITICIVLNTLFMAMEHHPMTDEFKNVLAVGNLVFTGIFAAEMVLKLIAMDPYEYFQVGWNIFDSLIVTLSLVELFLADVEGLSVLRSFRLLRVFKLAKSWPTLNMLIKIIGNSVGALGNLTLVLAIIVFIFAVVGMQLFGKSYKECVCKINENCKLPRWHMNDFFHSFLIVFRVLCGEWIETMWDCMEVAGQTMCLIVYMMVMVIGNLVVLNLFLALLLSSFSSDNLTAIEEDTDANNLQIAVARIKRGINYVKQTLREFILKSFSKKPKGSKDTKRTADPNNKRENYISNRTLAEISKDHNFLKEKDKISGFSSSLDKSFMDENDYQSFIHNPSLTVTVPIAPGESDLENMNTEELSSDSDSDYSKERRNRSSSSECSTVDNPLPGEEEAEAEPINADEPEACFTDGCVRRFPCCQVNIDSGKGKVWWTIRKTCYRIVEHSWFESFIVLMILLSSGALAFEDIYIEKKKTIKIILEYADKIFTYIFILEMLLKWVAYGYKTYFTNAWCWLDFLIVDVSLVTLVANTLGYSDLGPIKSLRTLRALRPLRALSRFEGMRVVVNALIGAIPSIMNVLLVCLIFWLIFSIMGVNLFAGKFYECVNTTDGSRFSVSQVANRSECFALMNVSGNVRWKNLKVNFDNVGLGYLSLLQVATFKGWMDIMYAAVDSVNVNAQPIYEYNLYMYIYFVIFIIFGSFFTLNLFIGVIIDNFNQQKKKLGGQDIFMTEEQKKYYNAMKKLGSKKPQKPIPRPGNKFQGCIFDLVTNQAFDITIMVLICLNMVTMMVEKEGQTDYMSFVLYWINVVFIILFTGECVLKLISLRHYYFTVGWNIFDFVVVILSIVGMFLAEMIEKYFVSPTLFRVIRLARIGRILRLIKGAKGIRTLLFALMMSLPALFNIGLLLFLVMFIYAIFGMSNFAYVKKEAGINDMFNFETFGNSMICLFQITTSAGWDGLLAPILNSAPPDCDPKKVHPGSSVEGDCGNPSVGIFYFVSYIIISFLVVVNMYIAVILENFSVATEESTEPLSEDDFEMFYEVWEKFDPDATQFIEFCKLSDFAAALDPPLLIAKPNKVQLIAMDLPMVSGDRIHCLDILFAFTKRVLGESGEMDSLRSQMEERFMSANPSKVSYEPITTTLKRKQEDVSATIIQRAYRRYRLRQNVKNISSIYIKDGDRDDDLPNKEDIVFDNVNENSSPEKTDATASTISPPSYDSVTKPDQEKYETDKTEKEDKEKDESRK

N#Cc1cc(C(F)(F)F)ccc1N1CCOc2cc(S(=O)(=O)Nc3nccs3)c(F)cc21
Ratio [1]: 16
concentration (Plasma [2]): 150 µM
IC50 [3]: 60 nM
half-life [4]: 7.1 h
Tmax [5]: 2 h
MPE (Mus musculus [6]): 71%
Ratio [7]: 5
clearance [8]: 10 mL/min/kg
MPE (Rattus norvegicus [9]): 70%
concentration (Plasma [10]): 4.2 µM
fraction unbound at 5 µM [11]: 0.006
IC50 [12]: > 30000 nM
concentration (Plasma [13]): 11 µM
concentration (Plasma [14]): 109 µM
MPE (Mus musculus [15]): 45%
CL free (Rattus norvegicus [16]): 650 mL/min/kg
Cp(f) (Plasma [17]): 0.3 µM
Cp(f) (Plasma [18]): 0.66 µM
Cp(f) (Plasma [19]): 0.62 µM
Ratio [20]: 10
Cp(f) (Plasma [21]): 0.37 µM
Cp(f) (Plasma [22]): 0.027 µM
IC50 [23]: 370 nM
Ratio [24]: 11
Ratio [25]: 0.5
concentration (Plasma [26]): 51 µM
inhibition (Mus musculus [27]): Dose-dependent effect
Vd [28]: 2.5 L/kg
concentration (Plasma [29]): 61 µM
inhibition [30]: inactive
MPE (Mus musculus [31]): 80%
